In PubChem BioAssay:
Activity calls are given as the source filed them.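 The calls were made as follows, unless noted: active = Her2 level under about 52% in both replicate screens, with viability over 70% of control (limit read from the data); inconclusive = Her2 under the limit in one screen only, or viability under 70%; inactive = Her2 level above the set limit.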

Legend:
[1] = reducers of endogenous Her2 protein level, primary screen, SKBR3 breast tumor cells, AlphaScreen, ATP viability (AID 461); conditions: 18-24 h, measured here: SKBR3 viability, ATP luminescence, at 10 µM;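 as to Her2 level: lower value means less Her2 protein in the cells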;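 as to viability: percent of carrier control wells set as 100% viability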
[2] = molecular target: Receptor tyrosine-protein kinase erbB-2 (Homo sapiens) (UniProt P04626); assay: as above; conditions: 18-24 h, at 10 µM, stronger effect = lower value
Sequence of Receptor tyrosine-protein kinase erbB-2 (Homo sapiens) (P04626 whole entry, looked up): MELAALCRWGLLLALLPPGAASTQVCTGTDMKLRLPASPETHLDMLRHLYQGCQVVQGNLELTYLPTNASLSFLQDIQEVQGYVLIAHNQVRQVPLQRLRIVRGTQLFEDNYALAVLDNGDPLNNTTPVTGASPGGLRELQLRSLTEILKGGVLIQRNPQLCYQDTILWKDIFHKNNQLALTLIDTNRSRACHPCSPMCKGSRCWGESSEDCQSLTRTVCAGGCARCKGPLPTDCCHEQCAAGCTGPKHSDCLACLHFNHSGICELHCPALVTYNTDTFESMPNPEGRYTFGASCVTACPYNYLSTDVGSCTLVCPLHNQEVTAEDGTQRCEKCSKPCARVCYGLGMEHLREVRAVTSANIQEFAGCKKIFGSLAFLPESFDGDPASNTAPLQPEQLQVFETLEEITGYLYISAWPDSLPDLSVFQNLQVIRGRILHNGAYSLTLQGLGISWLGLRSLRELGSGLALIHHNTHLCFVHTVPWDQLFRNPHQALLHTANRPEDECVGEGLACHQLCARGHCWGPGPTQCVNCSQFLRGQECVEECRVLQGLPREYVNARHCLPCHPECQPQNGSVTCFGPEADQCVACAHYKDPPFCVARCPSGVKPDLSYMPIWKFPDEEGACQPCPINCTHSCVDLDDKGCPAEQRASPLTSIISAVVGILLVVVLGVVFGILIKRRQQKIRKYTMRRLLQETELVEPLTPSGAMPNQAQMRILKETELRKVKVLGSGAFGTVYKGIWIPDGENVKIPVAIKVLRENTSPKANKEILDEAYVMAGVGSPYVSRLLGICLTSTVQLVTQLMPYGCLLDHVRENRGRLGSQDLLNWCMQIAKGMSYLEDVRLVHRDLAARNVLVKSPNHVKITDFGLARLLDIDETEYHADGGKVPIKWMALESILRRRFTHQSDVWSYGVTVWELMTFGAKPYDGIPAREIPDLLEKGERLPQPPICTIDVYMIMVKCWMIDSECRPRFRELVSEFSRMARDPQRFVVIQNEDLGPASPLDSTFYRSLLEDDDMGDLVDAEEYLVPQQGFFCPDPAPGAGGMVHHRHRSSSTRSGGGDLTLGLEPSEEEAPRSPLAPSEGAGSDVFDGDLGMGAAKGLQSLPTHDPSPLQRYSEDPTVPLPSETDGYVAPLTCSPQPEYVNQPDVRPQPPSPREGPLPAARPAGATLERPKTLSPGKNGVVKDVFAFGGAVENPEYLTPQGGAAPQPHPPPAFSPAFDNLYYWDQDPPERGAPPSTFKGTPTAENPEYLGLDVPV

[3] = SK-BR-3 cell growth inhibitors, pilot screen, 24 h, human (AID 572;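 active = viability at or below 10% of carrier control in both of two separate runs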;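 also: compound exposure lasted between 18 and 24 h rather than exactly 24 h; 100% = carrier-treated control wells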); conditions: SK-BR-3 viability, CellTiter-Glo luminescence, at 10 µM, stronger effect = lower value
[4] = HUVEC growth inhibition – cell-based, human, primary screen (AID 575;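 active = viability at or below 30% in both replicate assays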;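 also: 100% = median of untreated cell wells with 0.1% DMSO on each plate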); conditions: HUVEC proliferation, CellTiter-Glo luminescence, 72 h; at 10 µM; stronger effect = lower value
Method in brief: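 Assay system: primary human umbilical vein endothelial cells / Buffer or medium: endothelial basal medium with 2% FBS plus growth supplements / Compound dosing: one dose, 10 µM final, 0.1% DMSO / Timing: 72 h treatment at 37 °C / Signal: CTG luminescence / Benchmarks: 32 DMSO-only cell-control wells (high), 32 MePR drug-control wells (low) per plate / Plate: collagen-coated 384-well format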

[5] = growth inhibitors of H69AR lung tumor, primary screen, human, duplicate replicates (AID 580;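 active = viability at or under a set limit in both replicates, limit being median viability minus 3 SD, cut at about 48% in these data, passing the limit was not always enough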;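 also: 100% = mean luminescence of untreated wells and 0% = no signal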); conditions: H69AR lung tumor cells viability, ATP luminescence, 72 h; at 10 µM; stronger effect = lower value
[6] = reversal of MRP1-mediated doxorubicin resistance, pilot screen, H69AR cells, doxorubicin co-treatment (AID 601;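 active = viability loss from added drug above about 55%, and viability with drug at most 40%, in both replicates, limit read from the data, passing the limit was not always enough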); conditions: CellTiter-Glo, 72 h, at 10 µM; for differential viability (reversal): stronger effect = higher value
[7] = 384-well plate pilot, post-Golgi transport modulator project, inhibition of yeast transport mutant growth (AID 636; in the data active = inhibition above about 31%); conditions: absorbance 615 nm, about 18 h, stronger effect = higher value
[8] = growth suppression of yeast trafficking mutant, preliminary HTS, modulators of trafficking downstream of Golgi apparatus project, 1536-format plate, OD 615 nm (AID 637; in the data active = inhibition above about 30%); conditions: yeast transport mutant growth, absorbance 615 nm, 18 h; stronger effect = higher value
[9] = H69AR cells + 2 uM doxorubicin, measured here: viability with 2 uM doxorubicin, stronger effect = lower value
[10] = H69AR cells, compound alone cytotoxicity

| SMILES | viability [1] [%] | Her2 level [2] | viability [3] | viability [4] | viability [5] | differential viability (reversal) ([6]; H69AR cells + 2 uM doxorubicin) | viability [6, 9] [%] | viability [6, 10] [%] | inhibition [7] | inhibition [8] |
| --- | --- | --- | --- | --- | --- | --- | --- | --- | --- | --- |
| CCOc1cc(C(=O)N2CCN=C2SC)cc(OCC)c1OCC | 91.5 | 83% (inactive) | 91.5% (inactive) | 87.4% (inactive) | 105% (inactive) | 10.1% (inactive) | 95.2 | 105 | -4.73% (inactive) | 9.05% (inactive) |
| O=C(NCc1cccs1)c1cc2c(s1)-c1ccccc1OC2 | 96 | 91.5% (inactive) | 96% (inactive) | 76.8% (inactive) | 94.8% (inactive) | 5.04% (inactive) | 89.7 | 94.8 | -5.2% (inactive) | 3.77% (inactive) |
| Cc1cc(C(=O)N2CCN(C/C=C/c3ccccc3)CC2)no1 | 92.5 | 97.5% (inactive) | 92.5% (inactive) | 93.8% (inactive) | 93.2% (inactive) | 0.745% (inactive) | 92.5 | 93.2 | -4.05% (inactive) | 2.62% (inactive) |
| COc1ccc(-c2c(C(F)(F)F)oc3c(CN4CCN(C)CC4)c(O)ccc3c2=O)cc1 | 84.5 | 108% (inactive) | 84.5% (inactive) | 87.9% (inactive) | 102% (inactive) | -1.1% (inactive) | 103 | 102 | -2.67% (inactive) | -6.03% (inactive) |
| O=C(CSc1nnc(-c2c[nH]c3ccccc23)o1)N(Cc1ccccc1)c1ccc(F)cc1 | 100 | 102% (inactive) | 100% (inactive) | 65.9% (inactive) | 82.4% (inactive) | -14.3% (inactive) | 96.6 | 82.4 | 2.53% (inactive) | 7.7% (inactive) |
| COC(=O)c1c(NC(=O)c2ccc(S(=O)(=O)N3CCOCC3)cc2)sc2c1CCN(C)C2 | 96 | 106% (inactive) | 96% (inactive) | 94.8% (inactive) | 90% (inactive) | -5.3% (inactive) | 95.3 | 90 | -5.26% (inactive) | -7.46% (inactive) |
| CCCCC(CC)CNC(=O)C1CCCN(S(=O)(=O)c2cnc[nH]2)C1 (stereo not given) | 91.5 | 95.5% (inactive) | 91.5% (inactive) | 105% (inactive) | 92.2% (inactive) | -1.91% (inactive) | 94.1 | 92.2 | -2.67% (inactive) | 2.79% (inactive) |
| COc1ccc(Cl)cc1S(=O)(=O)n1cnc2ccccc21 | 99 | 106% (inactive) | 99% (inactive) | 59.1% (inactive) | 33.7% (active) | -49.8% (inactive) | 83.5 | 33.7 | -4.59% (inactive) | -2.3% (inactive) |
| Nc1c(S(=O)(=O)c2cccs2)c2nc3ccccc3nc2n1CC1CCCO1 (stereo not given) | 79.5 | 89.5% (inactive) | 79.5% (inactive) | 85.2% (inactive) | 85.9% (inactive) | 4.9% (inactive) | 81 | 85.9 | -2.21% (inactive) | -1.33% (inactive) |
| Cn1c(SCC(=O)Nc2ccc3c(c2)oc2ccccc23)nnc1-c1ccccc1 | 83 | 75.5% (inactive) | 83% (inactive) | 53.1% (inactive) | 69.4% (inactive) | -7.74% (inactive) | 77.1 | 69.4 | -5.73% (inactive) | 5.9% (inactive) |
| CC(C)C(OC(=O)c1ccco1)C(=O)NCc1ccccc1 (stereo not given) | 91.5 | 97% (inactive) | 91.5% (inactive) | 92.5% (inactive) | 99.1% (inactive) | 8.63% (inactive) | 90.4 | 99.1 | 0% (inactive) | -4.6% (inactive) |
| COCCn1c(SCC(=O)Nc2nnc(C)s2)nnc1-c1ccncc1 | 110 | 94% (inactive) | 110% (inactive) | 101% (inactive) | 97.9% (inactive) | 11.8% (inactive) | 86.1 | 97.9 | -5.95% (inactive) | 7.83% (inactive) |
| Cc1cc(C)c(NC(=O)C2CCCN2CCO)c(C)c1 (stereo not given) | 83 | 135% (inactive) | 83% (inactive) | 108% (inactive) | 86.5% (inactive) | -3.78% (inactive) | 90.3 | 86.5 | 0.79% (inactive) | -8.69% (inactive) |
| CCCN(CCC)CCNC(=O)C(NS(=O)(=O)c1ccc2c(c1)CCC(=O)N2)c1ccccc1 (stereo not given) | 87.5 | 86.5% (inactive) | 87.5% (inactive) | 108% (inactive) | 89.4% (inactive) | 0.46% (inactive) | 89 | 89.4 | 1.05% (inactive) | -1.45% (inactive) |
| CCOc1ccc(-n2cc(C(=O)N3CCN(C)CC3)c3cc(OC)c(OC)cc3c2=O)cc1 | 87 | 104% (inactive) | 87% (inactive) | 103% (inactive) | 97.1% (inactive) | -12.4% (inactive) | 110 | 97.1 | 1.62% (inactive) | -0.16% (inactive) |
| COc1cc2c(C)nc(C)c(C#N)c2cc1OC | 111 | 93.5% (inactive) | 111% (inactive) | 66.4% (inactive) | 86.6% (inactive) | 10.1% (inactive) | 76.5 | 86.6 | -6% (inactive) | -2.74% (inactive) |

| SMILES | viability [1] [%] | Her2 level [2] | viability [3] | viability [4] | viability [5] | differential viability (reversal) ([6]; H69AR cells + 2 uM doxorubicin) | viability [6, 9] [%] | viability [6, 10] [%] | inhibition [7] | inhibition [8] |
| --- | --- | --- | --- | --- | --- | --- | --- | --- | --- | --- |
| CCOc1ccccc1CN1C(=O)c2ccccc2C1C(=O)NCC1CCCO1 (stereo not given) | 104 | 104% (inactive) | 104% (inactive) | 98.3% (inactive) | 101% (inactive) | -4.52% (inactive) | 105 | 101 | -1.47% (inactive) | -0.32% (inactive) |
| CCOc1ccc(OCC)c(NC(=O)CN2CCN(C(=O)c3ccco3)CC2)c1 | 75 | 103% (inactive) | 75% (inactive) | 82.4% (inactive) | 68.8% (inactive) | 38.1% (inactive) | 30.6 | 68.8 | 4.81% (inactive) | -7.3% (inactive) |
| O=C(O)CCNc1nc(-c2ccccc2)nc2ccccc12 | 87 | 102% (inactive) | 87% (inactive) | 96.3% (inactive) | 91.1% (inactive) | -2.72% (inactive) | 93.8 | 91.1 | -0.13% (inactive) | -1.11% (inactive) |
| O=C(c1ccc(Cl)c(Cl)c1)N1CCOCC1 | 102 | 103% (inactive) | 102% (inactive) | 91.7% (inactive) | 92.3% (inactive) | -5.39% (inactive) | 97.7 | 92.3 | -0.66% (inactive) | -10.8% (inactive) |
| CCN(CC)CCN1C(=O)C(O)=C(C(=O)c2ccco2)C1c1ccccn1 (stereo not given) | 109 | 93% (inactive) | 109% (inactive) | 88.9% (inactive) | 97.7% (inactive) | 1.63% (inactive) | 96 | 97.7 | -3.82% (inactive) | 5.08% (inactive) |
| CCOC(=O)N1CCC2(O)CCCCC2C1c1ccc(F)cc1 (stereo not given) | 102 | 125% (inactive) | 102% (inactive) | 91.3% (inactive) | 96.8% (inactive) | 8.28% (inactive) | 88.5 | 96.8 | -3.33% (inactive) | 30.8% (active) |
| O=C1CC2CS(=O)(=O)CC2N1c1ccc(Oc2ccccc2)cc1 (stereo not given) | 99 | 87% (inactive) | 99% (inactive) | 78.6% (inactive) | 95.6% (inactive) | -2.44% (inactive) | 98 | 95.6 | -5.47% (inactive) | 3.11% (inactive) |
| O=C(OCc1nnc(-c2ccc(Cl)cc2)o1)c1ccc(=O)n(Cc2ccccc2)n1 | 84.5 | 84.5% (inactive) | 84.5% (inactive) | 102% (inactive) | 95.1% (inactive) | 13.1% (inactive) | 82.1 | 95.1 | -4.81% (inactive) | -9% (inactive) |
| C=CCOC(=O)CCC(=O)Nc1cc(OC)nc(OC)n1 | 112 | 112% (inactive) | 112% (inactive) | 92.1% (inactive) | 90.8% (inactive) | 0.705% (inactive) | 90.1 | 90.8 | -3.07% (inactive) | 8.73% (inactive) |
| COc1ccc(C2=NOC(C(=O)NCCCN3CCOCC3)C2)cc1 (stereo not given) | 109 | 100% (inactive) | 109% (inactive) | 116% (inactive) | 87.3% (inactive) | 1.06% (inactive) | 86.2 | 87.3 | -6.71% (inactive) | 9.34% (inactive) |
| CC(=O)c1ccc(NC2OC(C)C(O)C(O)C2O)cc1 (stereo not given) | 121 | 112% (inactive) | 121% (inactive) | 100% (inactive) | 91.3% (inactive) | 1.54% (inactive) | 89.8 | 91.3 | 2.24% (inactive) | -6.67% (inactive) |
| Cc1ccc(-n2ncc3c(=O)[nH]c(SCC(=O)N4CCN(c5ccccc5)CC4)nc32)cc1 | 86 | 77% (inactive) | 86% (inactive) | 92.2% (inactive) | 76.3% (inactive) | 4.85% (inactive) | 71.5 | 76.3 | -5.79% (inactive) | -1.17% (inactive) |
| CCCOc1cccc(-c2nnc(N)s2)c1 | 102 | 121% (inactive) | 102% (inactive) | 87.4% (inactive) | 100% (inactive) | 21.6% (inactive) | 78.5 | 100 | -4.8% (inactive) | -5.56% (inactive) |
| CCCCN(CC)S(=O)(=O)c1ccc2c(c1)CCCN2C(C)=O | 88 | 79.5% (inactive) | 88% (inactive) | 88.9% (inactive) | 104% (inactive) | 0.71% (inactive) | 103 | 104 | -2.37% (inactive) | 0.48% (inactive) |
| O=C(c1cccc(C(=O)N2CCN(c3ccccc3)CC2)c1)N1CCN(c2ccccc2)CC1 | 95.5 | 106% (inactive) | 95.5% (inactive) | 81.3% (inactive) | 90.7% (inactive) | 6.69% (inactive) | 84 | 90.7 | -2.47% (inactive) | -0.33% (inactive) |
| COc1ccc(CNc2nc(SCC(=O)NCc3ccco3)nc3ccccc23)cc1 | 80 | 90.5% (inactive) | 80% (inactive) | 84.6% (inactive) | 94.4% (inactive) | 17.6% (inactive) | 76.7 | 94.4 | -3.6% (inactive) | -4.26% (inactive) |
